# This is a sample that favours compounds with a hit; in the whole collection about 2% have one here.
# PPC-1+TRAIL kill = compounds killing PPC-1 cancer cells with TRAIL present, primary screen, TRAIL potentiator project, ATPLite luminescence, uHTS; PPC-1 cells + TRAIL, ATPLite viability luminescence; cell killing (% activity), % at 4 µM or 5 µM; 0.41% of 220,000 active; AID 1443, 2008;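 active = cell killing above 50% in the first pass at 4 µM, then a duplicate retest at 5 µM averaging 50% or more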;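 also: plate controls were cells with TRAIL plus DMSO for no effect and medium-only wells lacking cells for full effect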
# FLuc stim CS = FLuc activators, initial screening, artefact control for FLuc-dependent activation tests, biochemical, ATPlite luminescence. ATPlite luciferase biochemical, 10 min; 0 = ATP-free wells, 1 = DMSO control. 200,000 tested, under 10 active. Luciferin 4-monooxygenase (Photinus pyralis), P08659. activation factor at 10 µM;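 active = luciferase activation factor, scaled between plate controls, of at least 2 with compound at 10 µM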
# Target sequence (P08659 whole entry, looked up): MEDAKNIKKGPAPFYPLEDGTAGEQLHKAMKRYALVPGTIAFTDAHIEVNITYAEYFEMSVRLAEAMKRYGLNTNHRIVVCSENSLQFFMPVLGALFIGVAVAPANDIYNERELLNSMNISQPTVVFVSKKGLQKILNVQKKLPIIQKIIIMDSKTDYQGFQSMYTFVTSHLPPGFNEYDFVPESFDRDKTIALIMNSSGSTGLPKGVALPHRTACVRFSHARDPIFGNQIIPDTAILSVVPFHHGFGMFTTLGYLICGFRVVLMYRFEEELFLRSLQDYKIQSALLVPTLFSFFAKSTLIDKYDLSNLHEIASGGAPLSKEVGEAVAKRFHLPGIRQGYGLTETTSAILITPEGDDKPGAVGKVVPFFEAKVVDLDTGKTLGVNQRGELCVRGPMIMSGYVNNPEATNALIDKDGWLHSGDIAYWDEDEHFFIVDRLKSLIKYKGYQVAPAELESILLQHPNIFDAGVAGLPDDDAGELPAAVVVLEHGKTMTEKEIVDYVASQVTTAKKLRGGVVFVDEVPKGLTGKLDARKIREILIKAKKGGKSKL
#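 Material: Luciferase/luciferin reagent mix; Doses: test compounds dosed from 2 mM stocks in 100% DMSO; Schedule: 10 min incubation after luciferase reagent addition, room temperature; Measured by: luminescence from luciferase reaction; Read-out: luminescence gain marking luciferase activators.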
# TRAIL sens C8 = viability loss with TRAIL in NB7+C8 cells, primary screen, TRAIL sensitizer project, cell-based, ATPlite luminescence; inhibition (viability loss, TRAIL sensitization), % at 10 µM; 1% of 360,000 active; AID 624354, 2012;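 active = compounds causing at least 50% loss of cell viability in the single-dose screen, relative to plate controls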
# FLuc inhib CS = firefly luciferase enzyme inhibitors, primary screen, artefact control for luciferase-based inhibitor screens, biochemical, luminescence, ATPLite; inhibition, % at 10 µM; 10 min; 1.5% of 200,000 active; Luciferin 4-monooxygenase (Photinus pyralis), P08659;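 active = inhibition above about 50% when tested at 10 µM, limit read from the data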
# HSP90 inh = HSP90 inhibitors, primary screen, cell lysate, luminescence; 0.91% of 290,000 active; inhibition, % at 5.6 µM; Heat shock protein HSP 90 (rabbit reticulocyte lysate; luciferase refolding); Rabbit reticulocyte lysate, luciferase refolding luminescence, 3 h;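 active = inhibition above the screen-wide mean plus 3 SD, computed separately per campaign, cut at about 16% in these data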;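 also: 0% = DMSO wells and 100% = 60 µM geldanamycin wells; inhibitors lower the luminescence because luciferase stays unfolded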
# * = called active by the depositor; / = not tested or not shown.
SMILES,PPC-1+TRAIL kill,FLuc stim CS,TRAIL sens C8,FLuc inhib CS,HSP90 inh
Cc1nnsc1C(=O)N/N=C/c1c(F)cccc1Cl,-13.5,1,-0.3,-2.9,-6.0
O=C(Cn1c(-c2cncs2)nc2ccccc21)NCc1ccccc1,-6.4,1,-6.4,-4.2,16.2*
Cc1ccc(Nc2nnc(SCC(=O)NCCN3C(=O)CSC3=O)s2)cc1C,48.5,0.2,53.0*,82.0*,4.3
Cc1ccccc1-c1nnc(-c2cccc3ccccc23)o1,/,/,51.4*,/,/
Clc1cnc(Nc2cccnc2)c(Cl)c1,/,/,13.8,/,-0.4
CCOc1ccc2nc3cc(N=Nc4ccc(N)nc4N)ccc3c(N)c2c1,/,/,79.3*,/,/
CCOc1ccccc1-n1nnnc1SCC(=O)N(C)C1CCS(=O)(=O)C1 (stereo not drawn),/,/,6.8,/,/
CCOC(=O)C1C(=O)NC(c2ccccc2)=NC1c1ccc(Br)cc1 (stereo not drawn),34.4,1,-6.3,-2.8,4.7
COc1ccc([C@H]2C[C@@H](O)C[C@@H](CCn3cc(-c4ccccc4)nn3)O2)cc1,/,/,6.1,/,/
Nc1c(N(C(=O)Nc2ccc(Cl)c(Cl)c2)C2CCCC2)c(=O)[nH]c(=O)n1Cc1ccccc1,0.6,1.1,62.9*,-6.3,6.4
COc1cccc(C(=O)NC2=NCCS2)c1,22.1,0.5,24.1,52.3*,11.5
CC(C)OCCCNc1ncnc2c1cnn2-c1ccccc1,/,0.3,48.6,74.3*,5.9
CCOC(=O)c1sc(NC(=O)Nc2cccc(Cl)c2)cc1C,18.3,0.5,55.0*,45.6,4.0
Cc1ccc(C(C#N)=Cc2ccc3c(c2)OCO3)cc1,/,/,56.0*,/,/
CCCn1c(O)c(/C=C2\C=NN=C2c2ccccc2)sc1=S,-1.1,1,76.4*,-4.0,7.1
Cc1ccc(-c2csc(NC(=O)CSc3nnc4c(n3)[nH]c3ccccc34)n2)cc1,-7.7,1.1,51.5*,-5.9,-2.1
CC(=O)C(=Cc1ccc(-c2ccccc2)cc1)C(=O)c1ccccc1,/,/,31.5,/,/
CCCOc1ccc(CNC(=O)c2ccc3c(c2)N(CC)CCS3)cc1,/,/,3.7,/,3.9
O=C(O)c1ccc(-c2nnn(Cc3cccc(C(F)(F)F)c3)n2)cc1,-2.4,/,-9.6,/,-2.9
COC(=O)c1ccc(CO/N=C/c2ccccc2OC)cc1,/,/,2.7,/,1.9
CCN(CC)C(=O)COc1ccc(/C(C)=N/NC(=O)c2ccccc2O)cc1,36.5,0.4,34.8,63.2*,-0.8
COc1cc(CNCCc2ccc(S(N)(=O)=O)cc2)ccc1OCc1ccc(Cl)cc1,18.4,1.1,42.8,-10.3,-0.5
O=C(Nc1ccncc1)Nc1cccc(C(F)(F)F)c1,/,/,1.3,/,0.8
CC1=NN(c2nc(N)nc(/C(C#N)=C/c3ccc([N+](=O)[O-])o3)n2)C(C)(C)C1,/,/,79.5*,/,/
COc1ccc(C(=O)N2CCOCC2c2cc(C(=O)NCc3ccccc3)no2)cc1 (stereo not drawn),/,/,-0.9,/,/
SMILES,PPC-1+TRAIL kill,FLuc stim CS,TRAIL sens C8,FLuc inhib CS,HSP90 inh
O=C(NNS(=O)(=O)c1ccc2ccccc2c1)c1cc(-c2ccccn2)nc2ccccc12,18.6,1.1,0.1,-5.1,0.9
CC[C@@]1(C(=O)OC)N[C@H](CN(C)C(=O)c2ccc(C)cc2)[C@@H]2C(=O)N(Cc3ccccc3)C(=O)[C@@H]21,/,/,-11.2,/,/
CC(C)(C)OC(=O)NCc1ccc(NC(=O)c2nc[nH]c2C(=O)N[C@@H](Cc2ccccc2)C(=O)OCc2ccccc2)cc1,-4.5,/,82.6*,/,/
O=[N+]([O-])c1ccccc1S(=O)(=O)Nc1cccnc1,/,/,1.3,/,0.2
Clc1ccc(-c2nc(C3CCCCC3)no2)cc1,21.5,0.9,-4.8,10.1,3.1
N/C(=N\OC(=O)c1cc([N+](=O)[O-])ccc1Cl)c1ccccn1,21.3,/,-12.6,/,-0.4
CCOC(=O)c1ccc(Nc2ncnc3nc[nH]c23)cc1,33.0,0.5,33.8,50.5*,-2.4
COc1ccc(CN2CCC[C@]3(N[C@H](c4ccc(OC)cc4)[C@@H]4C(=O)N(C)C(=O)[C@@H]43)C2=O)cc1,/,/,-1.8,/,/
CN(C)/C=C/C(=O)c1cnc(-c2ccccc2)s1,6.6,0.6,11.7,38.8,-3.1
C/C=C/c1ccc2c(c1)O[C@H](CN(C)CC1CCOCC1)[C@@H](C)CN([C@H](C)CO)S2(=O)=O,/,/,-9.8,/,/
CCC(=O)Nc1cccc2cccnc12,23.7,1.1,2.9,-7.9,-3.1
